# Bioassay records as filed in PubChem.
# Shown are actives, neighbours in structure and some others; about 2.6% of the full set was active somewhere.
# MT stabilize HCS = microtubule stabilizers in HeLa cells, primary screen, imaging, high-content imaging. HeLa tubulin immunostaining HCS, 24 h; share of cells brighter than vehicle mean+2SD. % tubulin-high responders, % at 10 µM. actives 0.83% (n = 200,000). AID 2205, 2009;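 active = plate Z-score above 3 for both tubulin-high and condensed-nucleus cell shares, with cell loss under 80%, at 10 µM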;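 also: anti alpha tubulin signal scored within the nucleus-defined area of each cell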
# NPY-Y2 PAM-ag = NPY-Y2 potentiators or agonists, primary screen, cell-based | cells expressing NPY-Y2, potentiator/agonist read-out | activation, % at 3.6 µM | actives 0.45% (n = 220,000) | AID 1359, 2008; in the data active = activation above about 27%;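 also: cells stimulated with NPY near EC25 plus isoproterenol at EC100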
# b-catenin transl = modulators of beta-catenin nuclear translocation, primary screen, imaging, HeLa cells, immunofluorescence, high-content; nuclear translocation activity, % at 5 µM; actives 0.3% (n = 190,000);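 active = nuclear translocation activity above 50% at 5 µM, with a well cell count of 50 or more; inconclusive = wells under 50 cells across six images, flagged as toxic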;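 also: per-cell ratio of nuclear to cytoplasmic median beta-catenin stain intensity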
#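 System: HeLa cells, endogenous beta-catenin; compound dosing: 5 µM primary single dose, 0.1% DMSO, 0.02–20 µM confirmation series; incubation: 24 h compound exposure at 37°C, 5% CO2; signal: beta-catenin immunofluorescence imaging with DAPI; evaluation: % activation, nuclear-to-cytoplasmic median beta-catenin signal ratio per cell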
# NPY Y2 blocker = NPY-Y2 receptor antagonists, primary screen, cell-based; NPY-Y2 expressing cells, antagonist mode; inhibition, % at 2.7 µM; AID 793, 2007; Neuropeptide Y receptor type 2 (Homo sapiens), P49146; actives 0.99% (n = 140,000); in the data active = inhibition above about 17%
# NPY1 pot ag = NPY-Y1 receptor potentiators or agonists, primary screen, cell-based; Neuropeptide Y receptor type 1 (Homo sapiens), P25929; NPY-Y1 expressing cells, potentiator/agonist activation; AID 1304, 2008; actives 0.37% (n = 220,000); activation, % at 3.6 µM; in the data active = activation above about 33%, passing the limit was not always enough;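 also: cells stimulated with NPY at EC10 then isoproterenol at EC100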
# Target sequence (P25929 whole entry, looked up): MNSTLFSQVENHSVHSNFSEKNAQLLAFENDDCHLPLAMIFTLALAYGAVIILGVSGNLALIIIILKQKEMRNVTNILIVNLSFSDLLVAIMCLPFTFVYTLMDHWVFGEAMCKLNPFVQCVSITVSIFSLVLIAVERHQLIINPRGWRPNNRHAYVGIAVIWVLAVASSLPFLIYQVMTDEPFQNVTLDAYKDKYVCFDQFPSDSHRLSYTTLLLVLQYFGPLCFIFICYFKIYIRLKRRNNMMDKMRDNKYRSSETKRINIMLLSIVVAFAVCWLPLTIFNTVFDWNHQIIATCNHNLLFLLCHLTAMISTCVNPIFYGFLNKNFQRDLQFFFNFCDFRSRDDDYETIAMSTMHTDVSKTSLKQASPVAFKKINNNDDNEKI
# NPY Y1 blocker = NPY-Y1 receptor antagonists, primary screen, cell-based; AID 1040, 2008; inhibition, % at 3.6 µM; HEK293-CNG Y1 cells, membrane potential fluorescence; NPY at EC95, then isoproterenol; actives 1% (n = 200,000); Neuropeptide Y receptor type 1 (Homo sapiens), P25929;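 active = inhibition above the campaign mean inhibition of all tested compounds plus 3 SD, cut at about 20% in these data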
#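 Material: HEK293 Y1/CNG channel cell line; also added: NPY (25 nM), isoproterenol (1 µM), Ro 20-1724 (25 µM); doses: one concentration, 3.6 µM, in 0.4% DMSO; schedule: compound incubation 1 h at room temperature, readout 45 min post-stimulation; technique: membrane potential fluorescence; measure: fluorescence ratio normalized to % inhibition between controls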
# Hits are given with their value; 0 = inactive; ? = inconclusive; - = no result shown; + = active, no number.
SMILES,MT stabilize HCS,NPY-Y2 PAM-ag,b-catenin transl,NPY Y2 blocker,NPY1 pot ag,NPY Y1 blocker
C/C(=N\N1CCN(C)CC1)c1c(O)[nH]c(=O)[nH]c1=O,0,0,0,0,0,0
CCc1nc(N2CCNCC2)c(C#N)c2c1CSC(C)(C)C2,0,89.3,0,0,92.2,0
NC(=O)c1ccc(N=Nc2c(O)[nH]c(=O)[nH]c2=O)cc1,0,0,0,0,0,0
CCN(CC)c1ccc(CNCCc2ccccc2F)cc1,21.0,0,0,-,0,0
COc1ccccc1CCNC1CCC(C(C)(C)C)CC1 (configuration not stated),0,0,0,30.4,0,29.0
O=P(NC(c1ccccc1)c1ccccc1)(Oc1ccccc1)Oc1ccccc1,0,0,0,37.6,0,21.2
CC(=NCCCn1ccnc1)c1c(O)n(C2CCCCC2)c(=O)[nH]c1=O,-,0,0,-,0,-
COc1ccc(CCNCc2ccc(C)s2)cc1OC,0,0,0,-,0,0
Nc1ccccc1C(=O)OCc1ccc([N+](=O)[O-])cc1,0,0,0,-,0,0
COc1ccc(/C=N\N=C(N)N)cc1,0,0,0,-,0,0
NC(=O)c1cn(C2OC(CO)C(O)C2O)c2ncnc(N)c12 (configuration not stated),20.1,0,?,0,0,0
O=C(c1ccc2c(c1)ncn2C1CCCCC1)N1CCC2(CC1)OCCO2,26.7,0,0,0,0,0
CN1/C(=C\C=C\C2=[N+](C)c3ccc4ccccc4c3C2(C)C)C(C)(C)c2ccccc21,0,0,0,+,0,+
CN(C)CCCN=Cc1c(O)n(CCc2ccccc2)c(=O)[nH]c1=O,0,0,0,0,0,0
CC(C)C12CN3CC(C(C)C)(CN(C1)C3c1cccnc1)C2=O (configuration not stated),0,0,0,0,0,0
COc1ccc(C2SCC(=O)Nc3c2c(C)nn3C2CCOC(C)(C)C2)cc1OC (configuration not stated),0,0,-,0,0,0
CCOC(=O)C1CCN(/C=C2/C(=O)NC(=O)N(Cc3ccco3)C2=O)CC1,40.7,0,0,0,0,0
CCCCCSc1cc(OC)c(CCN)cc1OC,0,0,0,0,53.0,0
O=C1C(=O)c2ccccc2-c2ccccc21,0,0,0,40.0,0,38.7
CN1/C(=C\C=Nc2ccccc2)C(C)(C)c2ccccc21,0,0,0,0,0,0
COc1ccc(Cc2nccc3cc(OC)c(OC)cc23)cc1OC,0,0,0,20.1,0,22.2
Cc1cc(NC(=O)CCl)no1,0,0,0,-,0,0
CCCCC1C(=O)NC(=S)NC1=O,0,0,0,0,0,0
NC(N)=N/N=C/c1ccc(N2CCOCC2)cc1,10.1,0,0,-,0,0
CCc1ccccc1NC(=O)CNCc1ccccc1,0,0,0,-,0,0
SMILES,MT stabilize HCS,NPY-Y2 PAM-ag,b-catenin transl,NPY Y2 blocker,NPY1 pot ag,NPY Y1 blocker
COC(=O)C(O)(c1ccc(N(C)C)cc1)C(F)(F)F (configuration not stated),0,0,0,-,0,0
CC(C)c1oc(=O)cc2c1[C@@H](O)[C@H]1OC(=O)[C@@]3(C)C[C@@H](O)[C@@H](O)[C@@]2(C)C13 (some centres not stated),0,0,-,0,0,0
CCN(CC)C(=O)N[C@H]1C[C@@H]2c3cccc4[nH]cc(c34)C[C@H]2N(C)C1,0,72.3,0,0,83.6,0
O=C1NC(=O)C(CCc2ccncc2)(Cc2cccc(Cl)c2Cl)C(=O)N1c1ccc(Br)cc1 (configuration not stated),18.9,0,95.2,0,0,0
CN(C)c1ccc(C(=O)c2ccc(N(C)C)cc2)cc1,45.8,0,-,0,0,0
CC(C)Cc1nc(N2CCNCC2)c(C#N)c2c1CCC2,-,0,0,-,0,-
Cc1cc(=O)n(-c2ccccc2)n1-c1ccccc1,0,0,0,0,0,0
